Bioassay records from PubChem BioAssay.
MPTP inh: permeability transition pore inhibition | isolated mouse mitochondria, Ca2+ swelling absorbance, 30 min | inhibition, % at 10 µM | actives 1.4% (n = 360,000);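 active means inhibition of 50% or more, scaled per plate between neutral and stimulator controls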;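 further: 0% = DMSO wells given calcium and 100% = 1 mM EGTA wells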
MC4R barr agon: activates human MC4R beta-arrestin recruitment; P32245; U2OS MC4R beta-arrestin complementation, luminescence; percent of melanotan II response, DMSO zero; activation, % at 8.9 µM; actives 0.98% (n = 360,000); AID 540308;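 active means activation above a per-plate cutoff, the mean activation of sample wells on that plate plus 3 SD, cut at about 8% in these data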
Target sequence (P32245 whole entry, looked up): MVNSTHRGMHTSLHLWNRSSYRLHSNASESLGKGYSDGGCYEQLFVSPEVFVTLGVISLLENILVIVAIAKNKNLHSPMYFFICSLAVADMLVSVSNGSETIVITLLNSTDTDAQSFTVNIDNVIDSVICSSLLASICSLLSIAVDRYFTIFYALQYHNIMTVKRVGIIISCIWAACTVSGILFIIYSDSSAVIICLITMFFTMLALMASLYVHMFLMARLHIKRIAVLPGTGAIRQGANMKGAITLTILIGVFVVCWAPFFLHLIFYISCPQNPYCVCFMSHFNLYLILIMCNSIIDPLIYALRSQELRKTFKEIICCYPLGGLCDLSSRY
SMARCA2 activ: increases SMARCA2 function in MMTV reporter cells; MG213 cells, MMTV-luciferase reporter, dexamethasone, overnight; activation, % at 9.1 µM; actives 1% (n = 370,000); in the data active means activation above about 7.8%;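 further: 0% = vehicle wells and 100% = reference activator wells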
ATG4B inh: inhibitors of human ATG4B cysteine protease; Q9Y4P1; ATG4B cleavage of LC3-PLA2, NBD-HPC fluorescence, 1 h; inhibition, % at 8.33 µM; actives 0.51% (n = 340,000); AID 504462; in the data active means inhibition above about 40%
Target sequence (Q9Y4P1 whole entry, looked up): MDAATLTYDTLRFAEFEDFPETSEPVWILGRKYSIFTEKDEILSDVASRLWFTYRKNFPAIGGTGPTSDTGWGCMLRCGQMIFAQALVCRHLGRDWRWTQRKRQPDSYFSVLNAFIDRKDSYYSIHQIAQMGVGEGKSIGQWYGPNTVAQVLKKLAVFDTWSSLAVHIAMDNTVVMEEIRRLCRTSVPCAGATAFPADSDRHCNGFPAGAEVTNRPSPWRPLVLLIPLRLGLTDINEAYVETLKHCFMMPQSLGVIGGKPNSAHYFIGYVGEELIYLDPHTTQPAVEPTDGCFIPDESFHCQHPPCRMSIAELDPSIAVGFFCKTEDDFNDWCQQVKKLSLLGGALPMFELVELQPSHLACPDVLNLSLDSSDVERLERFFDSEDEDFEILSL
MC4R antag cAMP: human MC4R antagonism in cAMP assay; P32245; MC4R-expressing cells, MTII-stimulated cAMP, LANCE TR-FRET; inhibition, % at 6.5 µM; actives 0.48% (n = 360,000); AID 540295;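 active means inhibition above its plate's cutoff, the mean of tested wells on that plate plus 3 SD, cut at about 29% in these data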;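 further: 0% = Melanotan II alone and 100% = Melanotan II plus saturating MCL0020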
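Assay system: U2OS cells stably expressing human melanocortin 4 receptor (MC4R) / Dosing: 6.5 µM / Timing: compound 30 min, challenge 1 h, detection 1 h / Measured by: Eu-cAMP/anti-cAMP TR-FRET, emission 671 nm / Replicates: singlicate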
MC4R barr conf: human MC4R beta-arrestin agonism confirmation; shares compounds with MC4R barr agon; AID 602192; U2OS MC4R beta-arrestin recruitment, luminescence; scaled DMSO 0%, Melanotan II 100%; actives 31% (n = 2,400); activation, % at 8.9 µM;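 active means mean activation across replicates above the hit cutoff set in the earlier primary screen, cut at about 8% in these data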
MOR DOR agonist: counter-screen for MC4R agonists: agonists of mu-delta opioid heterodimer; shares compounds with MC4R barr agon; U2OS PathHunter beta-arrestin, beta-gal luminescence; percent of deltorphin B response, DMSO zero; activation, % at 9.2 µM; actives 5.8% (n = 2,400); AID 602194;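 active means mean activation across replicates exceeds the hit threshold derived in the earlier primary screen, cut at about 18% in these data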;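 further: 100% = deltorphin B at 0.9 µM final and 0% = DMSO alone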
Numbers without * were called inactive; / = no result given. Hits are enriched below; roughly 4.1% of the tested compounds scored in any of these assays.

SMILES | MPTP inh | MC4R barr agon | SMARCA2 activ | ATG4B inh | MC4R antag cAMP | MC4R barr conf | MOR DOR agonist
COC(=O)[C@]12C[C@H](CC(=O)N3CCOCC3)C(=O)N(Cc3ccccc3)C1=C[C@H](C(C)(C)C)O[C@@H]2C | / | / | -6.3 | / | / | / | /
CC(=O)N1CCN(C2c3cccc4cccc(c34)C2NS(=O)(=O)c2ccccc2)CC1 (centres undefined) | -1.1 | -1.7 | 1.2 | -0.7 | 2.6 | / | /
O=C1Nc2ccccc2N(C(=O)c2ccc(-c3ccccc3)cc2)C1c1nc2ccccc2[nH]1 (centres undefined) | -1.7 | / | 1.6 | / | / | / | /
COc1ccc(-c2cnc3c(NC=O)cc(-c4ccoc4)cn23)cc1OC | 1.0 | 15.5* | 4.7 | / | -16.1 | 9.3* | 1.6
O=C(N/N=C/c1ccc(O)cc1)c1ccc(COc2cc(Cl)ccc2Cl)o1 | 0.5 | 25.9* | 2.2 | -8.4 | 4.8 | 39.9* | 9.2
O=C(c1ccc(Cl)cc1)N1CCc2c([nH]c3ccccc23)C1C(F)(F)F (centres undefined) | 4.0 | 9.8* | -5.0 | -3.7 | 17.5 | 1.3 | 8.1
O=[N+]([O-])c1ccc2c(c1)C(=Nc1ccccc1)c1ccccc1-2 | 2.5 | 11.4* | -2.8 | 6.3 | -5.1 | 1.7 | 4.2
COc1ccccc1C(=O)NC(=S)Nc1ccc(NC(=O)c2cccs2)cc1 | 2.7 | 26.8* | -2.0 | 10.4 | 8.8 | 5.5 | 4.7
COc1ccccc1-c1coc2cc(OCC(=O)OCc3ccccc3)ccc2c1=O | 0.5 | -2.7 | -1.9 | -3.7 | 23.7 | / | /
O=C(CNS(=O)(=O)c1ccccc1)NCc1ccco1 | -2.2 | -0.4 | -2.9 | -3.5 | 3.1 | / | /
O=C(O)Cn1c(SCc2ccccc2)nc2ccccc21 | -0.9 | -1.4 | -2.6 | -2.4 | -2.4 | / | /
CN(C)c1ccc(/C=C(\C#N)C(=O)c2ccccc2)cc1 | 1.4 | 19.3* | 1.8 | 5.9 | 11.3 | -0.7 | 2.4
C[C@@H]1COc2cc(N3CCSCC3)ccc2S(=O)(=O)N1C | / | / | -2.6 | / | / | / | /
NC(CCc1ccccc1)c1csc(Nc2ccc(C(F)(F)F)cn2)n1 (centres undefined) | 6.6 | 17.0* | -3.8 | / | -7.4 | 2.5 | 10.8
CCN(CC)S(=O)(=O)c1ccc(Cl)c(NC(=O)COc2ccc(OC)cc2)c1 | 0.7 | 30.6* | -0.1 | 5.3 | -11.4 | 17.0* | 26.2*
COc1cc2nc(SCC(=O)NCc3ccco3)n(Cc3ccc(Cl)cc3)c(=O)c2cc1OC | 6.6 | 13.1* | 1.6 | -4.7 | -2.3 | -1.8 | 11.3
NC(c1csc(Nc2cc(Oc3ccccc3)ncn2)n1)C1CCCCC1 (centres undefined) | 4.9 | 10.4* | 1.7 | / | -2.6 | 27.6* | 19.7*
CCOc1cccc(CNCCO)c1OCc1ccc(Cl)cc1 | -0.6 | -0.4 | 0.7 | 9.2 | 3.7 | / | /
Cn1cc([C@]2(O)C(=O)Nc3ccc(OC(F)(F)F)cc32)c2ccccc21 | 7.9 | / | -2.3 | / | / | / | /
COc1ccc(C(=O)Nc2cccc(-c3cc4ccccc4oc3=O)c2)cc1[N+](=O)[O-] | -18.1 | 13.4* | -2.4 | 23.2 | -0.5 | 0.0 | 2.5
C[C@@H]1COc2cc(NCCCN3CCOCC3)ccc2S(=O)(=O)N1 | / | / | -3.1 | / | / | / | /
COc1ccc(CCNC(=O)C(=O)Nc2nccs2)cc1OC | -4.1 | 0.1 | -4.3 | -5.2 | 3.6 | / | /
Cc1cc(C)cc(Nc2ccc(C(=O)O)cc2N)c1 | 0.7 | -2.6 | -1.0 | 8.2 | 1.9 | / | /
COc1ccc(/C=C/C(=O)NCc2c(C)nn(C)c2C)cc1COc1ccc(Br)cc1 | -0.6 | 11.6* | -4.9 | -25.3 | -4.2 | 0.9 | 2.9
CCOC(=O)Cc1csc(N/N=C/c2cccc([N+](=O)[O-])c2)n1 | 1.3 | 14.3* | -4.4 | 7.4 | -4.1 | -0.4 | 9.6
SMILES | MPTP inh | MC4R barr agon | SMARCA2 activ | ATG4B inh | MC4R antag cAMP | MC4R barr conf | MOR DOR agonist
CCn1c(SCC(=O)Nc2ccc(NC(=O)c3ccco3)c(OC)c2)nc2ccccc2c1=O | 0.5 | 17.8* | 0.2 | 9.5 | 15.4 | 4.6 | 2.2
COc1cc(NC(=O)c2ccc(C)cc2C)ccc1NC(=O)c1cc2ccccc2o1 | 2.6 | 12.0* | -1.6 | -6.3 | 4.7 | 15.8* | 12.3
Cc1cccc(NC(=O)C2CCN(c3nnc(-n4cccc4)s3)CC2)c1C | / | / | -5.2 | / | / | / | /
CCn1c(COc2ccccc2)nnc1SCC(=O)Nc1ccc(Oc2ccccc2)cc1 | / | / | -3.1 | / | / | / | /
O=C(NNC(=O)c1cc(-c2ccccc2)nc2ccccc12)Nc1cccc(Cl)c1 | 3.5 | 1.0 | 0.5 | 13.8 | 7.7 | / | /
N#Cc1ccc(/C=C2\CC3(OC(=O)c4ccc(Cl)cc4)CCCN2C3)cc1 (centres undefined) | / | / | -4.0 | / | / | / | /
NC(=S)NN=C(c1ccccc1)c1ccccc1 | 0.5 | 0.1 | -2.1 | -3.5 | -6.8 | / | /
COc1ccccc1N=c1oc2c(OC)cccc2cc1C(=O)NCc1ccco1 | 4.8 | 24.2* | / | -4.5 | 0.7 | 4.2 | 25.3*
Cc1ccc(C(=O)N/C(=C\c2ccc(-c3cccc([N+](=O)[O-])c3)o2)C(=O)NCCCN(C)C)cc1 | 2.6 | 0.5 | -2.9 | 4.0 | -19.2 | / | /
O=C(NCCc1ccncc1)Nc1ccc(Cl)cc1 | 0.3 | -1.9 | -3.1 | -3.9 | 2.6 | / | /
O=C(O)CCCC[n+]1ccccc1 | / | / | 0.5 | / | / | / | /
CCOC(=O)c1c(C)[nH]c(C(=O)COC(=O)c2cc(C)oc2C)c1C | 2.4 | 19.5* | 0.6 | 8.3 | -9.2 | 9.9* | 4.6
CSc1ccc2c(c1)C(N1CCN(C)CC1)Cc1ccc(F)cc1S2 (centres undefined) | -6.9 | 6.2 | -0.1 | -8.7 | -1.5 | / | /
NC(Cc1ccc(F)cc1)c1csc(Nc2ccc(C(=O)c3ccccc3)cc2)n1 (centres undefined) | 2.9 | 13.2* | -8.7 | / | 6.4 | 19.3* | 24.3*
COc1cc(NC(=O)c2oc3ccccc3c2C)ccc1NC(=O)c1ccco1 | 0.4 | 9.7* | 1.5 | 0.8 | 4.8 | 2.0 | 4.6
CCCc1cc(-c2[nH]ncc2-c2ccc3c(c2)OCCCO3)c(O)cc1O | 11.3 | 11.7* | -3.7 | -8.6 | 10.0 | 10.9* | 17.9
Cc1nc(C)c(-c2ccc(SCC(=O)Nc3ccc(C)c(Cl)c3)nn2)s1 | 1.0 | 10.3* | -2.1 | 1.6 | -0.9 | 2.7 | 6.3
COc1ccc(CN(C)C(=O)c2cc(S(=O)(=O)Nc3ccccc3F)ccc2C)c(OC)c1 | 0.6 | 11.8* | -3.5 | -1.2 | 11.3 | 0.8 | 2.5
CCC(=O)Nc1nc(-c2ccccc2)ns1 | 13.7 | -1.6 | 6.6 | -6.1 | 7.0 | / | /
COC(=O)c1oc2ccc(Br)cc2c1NC(=O)c1ccccc1 | -2.5 | 29.7* | 2.5 | 0.0 | -9.3 | 16.3* | 4.3
CC1=NN(c2nc(N)nc(/C(C#N)=C/c3ccc([N+](=O)[O-])o3)n2)C(C)(C)C1 | 4.4 | 36.6* | 4.5 | 9.1 | -41.5 | 162.6* | 172.0*
